≈ marks a conversion by molar mass, not a printed value. Calls of active or inactive are those of the source. The calls are words filed in the database; no cut-off is given here.
Legend:
Assay type in all cases: functional
[1] = system: Pseudomonas aeruginosa; experiment: Disruption of proton motive force in Pseudomonas aeruginosa PAO1 cytoplasmic membrane assessed as repression of bacterial swimming motility at sub-MIC after 20 hrs
Method in brief: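 Swim plates of 0.3% agar with tryptone 5 g/L and NaCl 2.5 g/L, agent mixed into the medium and plates dried 2 h. PAO1 at 1.0 McFarland in 0.85% saline was point-inoculated at the center, and plates incubated 20 h at 37 °C before swim diameter was imaged.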

[2] = system: Pseudomonas aeruginosa; experiment: Antibacterial activity against multidrug/extremely drug-resistant/colistin-susceptible Pseudomonas aeruginosa isolate 100036 after 18 hrs by microtiter dilution assay
Method in brief: (§1)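 Broth microdilution following CLSI guidelines. An overnight culture was adjusted to 0.5 McFarland in saline, then diluted 1:50 in Mueller-Hinton broth. This inoculum was added in equal volume to 2-fold serial dilutions of agent in MHB and incubated 18 h at 37 °C. MIC was the lowest concentration with no visible growth.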

[3] = system: Pseudomonas aeruginosa; experiment: Antibacterial activity against multidrug/extremely drug-resistant/colistin-susceptible Pseudomonas aeruginosa isolate P262-101856 after 18 hrs by microtiter dilution assay; method in brief: as §1
[4] = system: Pseudomonas aeruginosa; experiment: Antibacterial activity against multidrug/extremely drug-resistant/colistin-susceptible Pseudomonas aeruginosa isolate P264-104354 after 18 hrs by microtiter dilution assay; method in brief: as §1
[5] = system: Pseudomonas aeruginosa; experiment: Induction of outer membrane permeabilization in Pseudomonas aeruginosa PAO1 at 32 ug/ml after 30 mins by CFDASE staining based fluorescence assay
Method in brief: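 Log-phase PAO1 washed in PBS, brought to OD600 0.5 and loaded with 100 µM CFDASE for 30 min at 37 °C, then washed. Cells were exposed to agent for 30 min at 37 °C and supernatant fluorescence read at 488/520 nm. Untreated cells were subtracted; 1% Triton X-100 served as positive control.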

[6] = system: Pseudomonas aeruginosa; experiment: Potentiation of rifampicin-induced antibacterial activity against Pseudomonas aeruginosa PAO1 at 4 ug/ml after 18 hrs by checkerboard assay
Method in brief: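 Checkerboard in MHB with a 10 × 7 matrix: antibiotic serially diluted along one axis, adjuvant along the other. Inoculum was a 1:50 dilution of a 0.5 McFarland suspension, incubated 18 h at 37 °C and read on a plate reader. Each FIC is the concentration in a no-growth well divided by the MIC alone; FIC index is their sum, with ≤0.5 taken as synergy.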

[7] = system: Pseudomonas aeruginosa; experiment: Induction of cytoplasmic membrane depolarization in Pseudomonas aeruginosa PAO1 up to 300 secs by diSC3-5 staining based fluorescence assay
Method in brief: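 Mid-log PAO1 washed in 5 mM HEPES pH 7.4 with 20 mM glucose and resuspended to OD600 0.05. Cells were loaded with 0.2 mM EDTA and 0.4 µM diSC3-5 for 2 h at 37 °C in the dark, then equilibrated with 100 mM KCl for 30 min. Agent was added and fluorescence followed at 622/670 nm; agents tested at 32 µg/mL.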

[8] = system: Pseudomonas aeruginosa; experiment: Antibacterial activity against multidrug/extremely drug-resistant/colistin-resistant Pseudomonas aeruginosa isolate 101243 after 18 hrs by microtiter dilution assay; method in brief: as §1
[9] = system: Pseudomonas aeruginosa; experiment: Antibacterial activity against multidrug/extremely drug-resistant/colistin-resistant Pseudomonas aeruginosa isolate 91433 after 18 hrs by microtiter dilution assay; method in brief: as §1
[10] = system: Pseudomonas aeruginosa; experiment: Antibacterial activity against multidrug/extremely drug-resistant/colistin-susceptible Pseudomonas aeruginosa isolate P259-96918 after 18 hrs by microtiter dilution assay; method in brief: as §1
[11] = system: Pseudomonas aeruginosa; experiment: Antibacterial activity against Pseudomonas aeruginosa PAO1 after 18 hrs by microtiter dilution assay; method in brief: as §1
[12] = system: Pseudomonas aeruginosa; experiment: Antibacterial activity against multidrug/extremely drug-resistant/colistin-susceptible Pseudomonas aeruginosa isolate 101885 after 18 hrs by microtiter dilution assay; method in brief: as §1
[13] = system: Pseudomonas aeruginosa; experiment: Potentiation of novobiocin-induced antibacterial activity against Pseudomonas aeruginosa PAO1 at 4 ug/ml after 18 hrs by checkerboard assay
[14] = system: Pseudomonas aeruginosa; experiment: Antibacterial activity against Pseudomonas aeruginosa PAO1 assessed as ratio of MIC after 25 serial passages to MIC before 25 serial passages by microtiter dilution assay
Method in brief: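 Sequential passaging of wild-type PAO1 with single drugs or drug combinations. MIC was tested in MHB for 18 h. Cells from the well at half the MIC were adjusted to 0.5 McFarland in saline, diluted 1:50 in fresh MHB and used for the next MIC test. This was repeated for 25 passages, and the fold change in MIC was plotted against passage number.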

[15] = system: Pseudomonas aeruginosa; experiment: Bactericidal activity against Pseudomonas aeruginosa PAO1 at 4 times antibacterial MIC after 2 hrs
Method in brief: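 Time-kill with P. aeruginosa PAO1. A 0.5 McFarland suspension was diluted 1:50 in LB broth and exposed to agent in PBS (pH 7.2) at 1/2×, 1×, 2× or 4× MIC at 37 °C for 6 h. Samples at 0, 10, 30, 60, 90, 120, 240 and 360 min were serially diluted in PBS, plated on LB agar, and colonies counted after 20 h at 37 °C.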

[16] = system: Pseudomonas aeruginosa; experiment: Antibacterial activity against Pseudomonas aeruginosa PAO1 after 25 serial passages at 0.125 times MIC by microtiter dilution assay
[17] = system: Acinetobacter baumannii; experiment: Antibacterial activity against multidrug-resistant Acinetobacter baumannii 110193 after 18 hrs by microtiter dilution assay; conditions: Acinetobacter baumannii, 110193, 18 h; method in brief: as §1
[18] = system: Pseudomonas aeruginosa; experiment: Bactericidal activity against Pseudomonas aeruginosa PAO1 at 0.125 times antibacterial MIC after 6 hrs
[19] = system: Acinetobacter baumannii; experiment: Antibacterial activity against multidrug-resistant Acinetobacter baumannii AB027 after 18 hrs by microtiter dilution assay; conditions: AB027, 18 h; method in brief: as §1
[20] = system: Acinetobacter baumannii; experiment: Antibacterial activity against multidrug-resistant Acinetobacter baumannii AB030 after 18 hrs by microtiter dilution assay; conditions: AB030, 18 h; method in brief: as §1
[21] = system: Klebsiella pneumoniae; experiment: Antibacterial activity against multidrug-resistant Klebsiella pneumoniae 116381 after 18 hrs by microtiter dilution assay; conditions: Klebsiella pneumoniae, 116381, 18 h; method in brief: as §1
[22] = system: Enterobacter cloacae; experiment: Antibacterial activity against multidrug-resistant Enterobacter cloacae 117029 after 18 hrs by microtiter dilution assay; conditions: Enterobacter cloacae, 117029, 18 h; method in brief: as §1
[23] = system: Pseudomonas aeruginosa; experiment: Antibacterial activity against multidrug/extremely drug-resistant/colistin-susceptible Pseudomonas aeruginosa isolate P262-101856 infected in Galleria mellonella assessed as mortality at 75 mg/kg after 24 hrs relative to control; conditions: isolate P262-101856, 24 h
Method in brief: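 Galleria mellonella larvae (about 250 mg, used within 7 days; 15 per group) were injected with 10 µL of XDR P. aeruginosa P262 at 1.0×10^3 CFU/mL. At 2 h they received a single 10 µL injection: monotherapy at 75 mg/kg, or combinations at 12.5+12.5 to 75+75 mg/kg. PBS vehicle served as control. Survival was scored over 24 h at 37 °C.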

[24] = system: Acinetobacter baumannii; experiment: Antibacterial activity against multidrug-resistant Acinetobacter baumannii AB031 after 18 hrs by microtiter dilution assay; conditions: AB031, 18 h; method in brief: as §1

## COLISTIN
[1]
  Activity: Active
[2]
  MIC: 2 µg/mL
[3]
  MIC: 2 µg/mL
[4]
  MIC: 4 µg/mL
[5]
  Activity: Active
[6]
  Activity: Active
[7]
  Activity: Dose-dependent effect
[8]
  MIC: > 1020 µg/mL
[9]
  MIC: 4 µg/mL
[10]
  MIC: 0.5 µg/mL
[11]
  MIC: 1 µg/mL
[12]
  MIC: 0.5 µg/mL
[13]
  Activity: Active
[14]
  Ratio: 1024

## CO[C@H]1/C=C/O[C@@]2(C)Oc3c(C)c(O)c4c(O)c(c(/C=N/N5CCN(C)CC5)c(O)c4c3C2=O)NC(=O)/C(C)=C\C=C\[C@H](C)[C@H](O)[C@@H](C)[C@@H](O)[C@@H](C)[C@H](OC(C)=O)[C@@H]1C [RIFAMPIN]
[2]; isolate 100036, 18 h
  MIC: 16 µg/mL (≈ 19.4 µM)
[3]; isolate P262-101856, 18 h
  MIC: 1020 µg/mL (≈ 1240 µM)
[4]; isolate P264-104354, 18 h
  MIC: 16 µg/mL (≈ 19.4 µM)
[15]
  Activity: Active
[16]
  Activity: Active
[17]
  MIC: 2 µg/mL (≈ 2.43 µM)
[18]
  Activity: inactive
[8]; isolate 101243, 18 h
  MIC: 8 µg/mL (≈ 9.72 µM)
[19]
  MIC: 2 µg/mL (≈ 2.43 µM)
[9]; isolate 91433, 18 h
  MIC: 16 µg/mL (≈ 19.4 µM)
[10]; isolate P259-96918, 18 h
  MIC: 16 µg/mL (≈ 19.4 µM)
[20]
  MIC: > 256 µg/mL
[11]; PAO1, 18 h
  MIC: 16 µg/mL (≈ 19.4 µM)
[21]
  MIC: 1020 µg/mL (≈ 1240 µM)
[22]
  MIC: 16 µg/mL (≈ 19.4 µM)
[12]; isolate 101885, 18 h
  MIC: 16 µg/mL (≈ 19.4 µM)
[23]
  mortality at 75 mg/kg: 100%
[24]
  MIC: 2 µg/mL (≈ 2.43 µM)

From ChEMBL document CHEMBL4014308, “Amphiphilic Tobramycin-Lysine Conjugates Sensitize Multidrug Resistant Gram-Negative Bacteria to Rifampicin and Minocycline” (J Med Chem, 2017)
